Measurements from publication PMC9476207 (ACS Omega, 2022).

Tests used:
Assay in all cases: NCI-60 single-dose antiproliferative screen
Format in all cases: cell-based
HCC-2998 = conditions: Homo sapiens, HCC 2998, 48 h, read-out: growth percent
In short: (§1)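 NCI-60 protocol. Lines were grown in RPMI 1640 with 5% FBS and 2 mM L-glutamine, plated and incubated 24 h at 37 °C; time-zero plates were TCA-fixed. The test compound was dissolved in DMSO, diluted in medium with 50 μg/mL gentamicin and given once at a final 10^-5 M (DMSO control) for 48 h. Cells were fixed with cold TCA (1 h, 4 °C) and stained with 0.4% SRB in 1% acetic acid for 10 min. Dye was dissolved in 10 mM Trizma base and read at 515 nm. Growth percent was calculated from time-zero, test and control ODs.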

HCT-15 = conditions: Homo sapiens, HCT-15, 48 h, read-out: growth percent
In short: as §1

SNB-19 = conditions: Homo sapiens, SNB-19, 48 h, read-out: growth percent
In short: (§2)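 Cells grown in RPMI 1640 with 5% FBS and 2 mM L-glutamine, plated and held 24 h at 37 °C; time-zero plates TCA-fixed. DMSO stocks were diluted in gentamicin-containing medium to a final 10^-5 M, with a DMSO-only control. Exposure 48 h, 5% CO2. Adherent cells TCA-fixed 1 h at 4 °C, stained with 0.4% SRB, solubilised in 10 mM Trizma base, read at 515 nm. Growth percent derived from ODtzero, ODtest and ODctrl.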

UO-31 = conditions: Homo sapiens, UO-31, 48 h, read-out: growth percent
In short: as §2

BT-549 = conditions: Homo sapiens, BT-549, 48 h, read-out: growth percent
In short: as §1

UACC-62 = conditions: Homo sapiens, UACC-62, 48 h, read-out: growth percent
In short: as §2

RXF 393 = conditions: Homo sapiens, RXF 393, 48 h, read-out: growth percent
In short: as §1

SR = conditions: Homo sapiens, 48 h, read-out: growth percent
In short: as §2

TK-10 = conditions: Homo sapiens, TK-10, 48 h, read-out: growth percent
In short: as §2

SF-295 = conditions: Homo sapiens, SF-295, 48 h, read-out: growth percent
In short: as §1

LOX IMVI = conditions: Homo sapiens, 48 h, read-out: growth percent
In short: as §1

HOP-92 = conditions: Homo sapiens, HOP-92, 48 h, read-out: growth percent
In short: as §1

NCI-H460 = conditions: Homo sapiens, NCI-H460, 48 h, read-out: growth percent
In short: as §1

CAKI-1 = conditions: Homo sapiens, CAKI-1, 48 h, read-out: growth percent
In short: as §1

U251 = conditions: Homo sapiens, U-251, 48 h, read-out: growth percent
In short: as §2

HT29 = conditions: Homo sapiens, HT-29, 48 h, read-out: growth percent
In short: as §1

COLO205 = conditions: Homo sapiens, COLO 205, 48 h, read-out: growth percent
In short: as §1

NCI-H522 = conditions: Homo sapiens, NCI-H522, 48 h, read-out: growth percent
In short: as §1

KM12 = conditions: Homo sapiens, KM12, 48 h, read-out: growth percent
In short: as §1

SK-MEL-5 = conditions: Homo sapiens, SK-MEL-5, 48 h, read-out: growth percent
In short: as §2

EKVX = conditions: Homo sapiens, 48 h, read-out: growth percent
In short: as §1

NCI-H23 = conditions: Homo sapiens, NCI-H23, 48 h, read-out: growth percent
In short: as §1

786-0 = conditions: Homo sapiens, 786-0, 48 h, read-out: growth percent
In short: as §1

RPMI-8226 = conditions: Homo sapiens, RPMI-8226, 48 h, read-out: growth percent
In short: as §1

SK-OV-3 = conditions: Homo sapiens, SK-OV-3, 48 h, read-out: growth percent
In short: as §2

MALME-3M = conditions: Homo sapiens, 48 h, read-out: growth percent
In short: as §1

K-562 = conditions: Homo sapiens, K562, 48 h, read-out: growth percent
In short: as §1

OVCAR-5 = conditions: Homo sapiens, OVCAR-5, 48 h, read-out: growth percent
In short: as §1

MDA-MB-468 = conditions: Homo sapiens, MDA-MB-468, 48 h, read-out: growth percent
In short: as §1

NCI/ADR-RES = conditions: Homo sapiens, 48 h, read-out: growth percent
In short: as §1

MDA-MB-435 = conditions: Homo sapiens, MDA-MB-435, 48 h, read-out: growth percent
In short: as §1

HS 578T = conditions: Homo sapiens, 48 h, read-out: growth percent
In short: as §1

MCF-7 = conditions: Homo sapiens, MCF7, 48 h, read-out: growth percent
In short: as §1

T-47D = conditions: Homo sapiens, T47D, 48 h, read-out: growth percent
In short: as §2

SK-MEL-2 = conditions: Homo sapiens, SK-MEL-2, 48 h, read-out: growth percent
In short: as §2

NCI-H226 = conditions: Homo sapiens, NCI-H226, 48 h, read-out: growth percent
In short: as §1

Structure (SMILES) | activity at 10 µM (HCC-2998) [%] | activity at 10 µM (HCT-15) [%] | activity at 10 µM (SNB-19) [%] | activity at 10 µM (UO-31) [%] | activity at 10 µM (BT-549) [%] | activity at 10 µM (UACC-62) [%] | activity at 10 µM (RXF 393) [%] | activity at 10 µM (SR) [%] | activity at 10 µM (TK-10) [%] | activity at 10 µM (SF-295) [%] | activity at 10 µM (LOX IMVI) [%] | activity at 10 µM (HOP-92) [%] | activity at 10 µM (NCI-H460) [%] | activity at 10 µM (CAKI-1) [%] | activity at 10 µM (U251) [%] | activity at 10 µM (HT29) [%] | activity at 10 µM (COLO205) [%] | activity at 10 µM (NCI-H522) [%] | activity at 10 µM (KM12) [%] | activity at 10 µM (SK-MEL-5) [%] | further results
COc1cc(CNC(=O)CCCC/C=C/C(C)C)ccc1OCc1cn(-c2ccc(Cl)c(Cl)c2)nn1 [14d, (E)-N-(4-((1-(3,4-Dichlorophenyl)-1H-1,2,3-triazol-4-yl)methoxy)-3-methoxybenzyl)-8-methylnon-6-enamide] | 98.1 | 93.6 | 87.3 | 103 | 91.8 | 75.6 | 101 | 78.9 | 88.6 | 94.6 | 87 | 78.7 | 101 | 58.3 | 91.9 | 99.4 | 111 | 69.3 | 100 | 81.6 | activity at 10 µM (EKVX): 76.2%; activity at 10 µM (NCI-H23): 93.2%; activity at 10 µM (786-0): 96.3%; activity at 10 µM (RPMI-8226): 78.1%; activity at 10 µM (SK-OV-3): 97.2%; activity at 10 µM (MALME-3M): 105%; activity at 10 µM (K-562): 77.1%; activity at 10 µM (OVCAR-5): 102%; activity at 10 µM (MDA-MB-468): 71.6%; activity at 10 µM (NCI/ADR-RES): 91.1%; activity at 10 µM (MDA-MB-435): 94.2%; activity at 10 µM (HS 578T): 84%; activity at 10 µM (MCF-7): 95.3%; activity at 10 µM (T-47D): 87%; activity at 10 µM (SK-MEL-2): 108%; activity at 10 µM (NCI-H226): 76.6%
COc1cc(CNC(=O)CCCC/C=C/C(C)C)ccc1OCc1cn(-c2cc(OC)c(OC)c(OC)c2)nn1 [14m, (E)-N-(3-Methoxy-4-((1-(3,4,5-trimethoxyphenyl)-1H-1,2,3-triazol-4-yl)methoxy)benzyl)-8-methylnon-6-enamide] | 91.8 | 103 | 85.1 | 117 | 79.1 | 87.8 | 104 | 86.6 | 91.6 | 105 | 94.4 | 82.5 | 102 | 79.5 | 92.8 | 87.2 | 106 | 65.2 | 103 | 77.5 | activity at 10 µM (EKVX): 95.9%; activity at 10 µM (NCI-H23): 90.1%; activity at 10 µM (786-0): 108%; activity at 10 µM (RPMI-8226): 79.4%; activity at 10 µM (SK-OV-3): 89.9%; activity at 10 µM (MALME-3M): 98.5%; activity at 10 µM (K-562): 79.7%; activity at 10 µM (OVCAR-5): 109%; activity at 10 µM (MDA-MB-468): 80.4%; activity at 10 µM (NCI/ADR-RES): 91.7%; activity at 10 µM (MDA-MB-435): 106%; activity at 10 µM (HS 578T): 69%; activity at 10 µM (MCF-7): 102%; activity at 10 µM (T-47D): 95.8%; activity at 10 µM (SK-MEL-2): 97.6%; activity at 10 µM (NCI-H226): 91.4%
CCc1ccc(-n2cc(COc3ccc(CNC(=O)CCCC/C=C/C(C)C)cc3OC)nn2)cc1 [14o, (E)-N-(4-((1-(4-Ethylphenyl)-1H-1,2,3-triazol-4-yl)methoxy)-3-methoxybenzyl)-8-methylnon-6-enamide] | 99.7 | 94.4 | 85.7 | 93.9 | 99.1 | 71.4 | 101 | 87.5 | 87.4 | 100 | 89.3 | 86.5 | 103 | 77.4 | 89.4 | 109 | 121 | 65.9 | 100 | 84 | activity at 10 µM (EKVX): 82.1%; activity at 10 µM (NCI-H23): 89.5%; activity at 10 µM (786-0): 100%; activity at 10 µM (RPMI-8226): 74%; activity at 10 µM (SK-OV-3): 102%; activity at 10 µM (MALME-3M): 108%; activity at 10 µM (K-562): 78.6%; activity at 10 µM (OVCAR-5): 112%; activity at 10 µM (MDA-MB-468): 79.8%; activity at 10 µM (NCI/ADR-RES): 87.7%; activity at 10 µM (MDA-MB-435): 107%; activity at 10 µM (HS 578T): 78%; activity at 10 µM (MCF-7): 102%; activity at 10 µM (T-47D): 111%; activity at 10 µM (SK-MEL-2): 95.2%; activity at 10 µM (NCI-H226): 76.7%
